Assay outcomes deposited in PubChem BioAssay by several laboratories.
Only some compounds are listed: those with a hit (about 4% of all), similar ones and a draw of the others.
MT stabilizer – microtubule stabilizers in HeLa cells; % tubulin-high responders, % at 10 µM; HeLa tubulin immunostaining HCS, 24 h; share of cells brighter than vehicle mean+2SD; 0.83% of 200,000 active;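 active = plate Z-score above 3 for both tubulin-high and condensed-nucleus cell shares, with cell loss under 80%, at 10 µM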;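 note: anti alpha tubulin signal scored within the nucleus-defined area of each cell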
WT yeast gro inh – growth inhibition of WT yeast, mitochondrial fusion screen; mitochondrial fusion phenotypic screen, WT strain; inhibition, % at 10 µM; 2.1% of 190,000 active; AID 1362; in the data active = inhibition above about 58%; tested in S. cerevisiae
Pf gametocyte – inhibitors of late stage P. falciparum gametocyte viability. P. falciparum stage V gametocytes, ATP luminescence, 24 h. inhibition, % at 10.9 µM. 0.065% of 150,000 active. AID 743093;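 active = inhibition above the mean plus 3 SD of compounds within the control limits, set per campaign, cut at about 38% in these data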;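 note: 0% = DMSO wells and 100% = medium only without gametocytes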
KCC2 mod – modulators of human KCC2 chloride dependent transport | B-score of Tl+ flux slope (higher = more flux/activation; lower = inhibition) at 10 µM | Q9H2X9 | KCC2 cells, thallium flux FluoZin-2 fluorescence | AID 1456 | 2.2% of 190,000 active;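 active = thallium flux slope and its plate-corrected score both differing from the plate sample mean at a set confidence after two filtering rounds, in either direction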;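 note: slope of fluorescence scaled to starting intensity during 10 to 20 s after thallium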
Target sequence (Q9H2X9 whole entry, looked up): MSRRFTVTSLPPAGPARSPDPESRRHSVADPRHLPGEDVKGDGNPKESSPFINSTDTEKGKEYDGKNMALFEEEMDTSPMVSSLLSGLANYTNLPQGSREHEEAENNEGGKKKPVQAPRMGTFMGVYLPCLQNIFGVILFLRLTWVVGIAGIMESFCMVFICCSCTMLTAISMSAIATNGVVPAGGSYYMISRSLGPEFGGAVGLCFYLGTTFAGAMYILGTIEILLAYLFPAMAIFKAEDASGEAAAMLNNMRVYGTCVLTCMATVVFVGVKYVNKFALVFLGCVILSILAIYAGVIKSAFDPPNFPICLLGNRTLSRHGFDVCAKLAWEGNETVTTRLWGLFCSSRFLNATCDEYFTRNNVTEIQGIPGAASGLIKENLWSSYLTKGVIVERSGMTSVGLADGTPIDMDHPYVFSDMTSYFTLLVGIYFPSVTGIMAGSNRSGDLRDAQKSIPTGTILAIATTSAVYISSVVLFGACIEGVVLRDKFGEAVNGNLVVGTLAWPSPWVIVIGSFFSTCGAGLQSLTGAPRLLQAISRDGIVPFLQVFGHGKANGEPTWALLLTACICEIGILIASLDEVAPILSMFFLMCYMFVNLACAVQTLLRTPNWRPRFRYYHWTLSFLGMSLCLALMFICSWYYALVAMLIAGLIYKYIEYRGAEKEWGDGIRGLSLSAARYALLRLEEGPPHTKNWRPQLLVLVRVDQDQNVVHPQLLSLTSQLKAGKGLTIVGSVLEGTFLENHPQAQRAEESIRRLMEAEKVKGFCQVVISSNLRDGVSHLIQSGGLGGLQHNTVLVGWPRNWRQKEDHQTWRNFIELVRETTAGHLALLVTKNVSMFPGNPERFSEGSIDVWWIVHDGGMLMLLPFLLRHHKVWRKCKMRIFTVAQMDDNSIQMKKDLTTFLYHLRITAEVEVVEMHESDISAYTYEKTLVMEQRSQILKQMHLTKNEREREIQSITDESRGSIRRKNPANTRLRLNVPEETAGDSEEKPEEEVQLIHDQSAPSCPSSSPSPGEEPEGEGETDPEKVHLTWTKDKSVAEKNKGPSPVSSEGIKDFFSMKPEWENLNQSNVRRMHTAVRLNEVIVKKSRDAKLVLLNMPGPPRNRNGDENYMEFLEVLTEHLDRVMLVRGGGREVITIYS
b-catenin transl – beta-catenin nuclear translocation modulation | HeLa beta-catenin nuclear translocation, immunofluorescence imaging | nuclear translocation activity, % at 5 µM | 0.3% of 190,000 active | AID 1665;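 active = nuclear translocation activity above 50% at 5 µM, with a well cell count of 50 or more; inconclusive = wells under 50 cells across six images, flagged as toxic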;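 note: per-cell ratio of nuclear to cytoplasmic median beta-catenin stain intensity; plate controls were DMSO negative control for no effect and GSK-3 inhibitor IX positive control for full effect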
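Test system: HeLa cells, endogenous beta-catenin; Compound: single 5 µM dose plus 0.02–20 µM confirmation series; Times: compound exposure 24 h at 37°C; Signal: fluorescence imaging of beta-catenin antibody stain plus DAPI; Read-out: % activation, nuclear-to-cytoplasmic median beta-catenin signal ratio per cell.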
KCC2 secondary – confirmation of human KCC2 transport modulators. shares compounds with KCC2 mod. AID 1713. normalised thallium flux (F/F0 slope) at 10 µM. HEK293-KCC2, thallium flux, FluoZin2 fluorescence; active compounds read high. 15% of 3,700 active;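 active = thallium flux slope above the same plate's solvent-only control mean plus 3 SD; inconclusive = the two replicate wells disagree; inactive = no significant difference from solvent-only control wells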
KCC2 bumet counter – thallium flux persisting under bumetanide in KCC2 cells, counter-screen secondary assay; shares compounds with KCC2 mod; HEK293-KCC2 + bumetanide/ouabain, thallium flux FluoZin2; active compounds read high; normalized thallium flux at 10 µM; 49% of 3,700 active; AID 1714;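 active = thallium entry rate above the same plate's blocked-transporter control wells by more than 3 SD; inconclusive = the two repeat wells disagree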;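 note: raw slope of fluorescence over initial fluorescence between 10 and 20 s after thallium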
KCC2 sec2 – confirmation of human KCC2 transport modulators. shares compounds with KCC2 mod. HEK293-KCC2, thallium flux FluoZin2 fluorescence; actives lie on both sides; F/F0 rise rate, 10–20 s post-thallium. normalized thallium flux at 10 µM. 23% of 3,700 active. AID 1715;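 active = thallium flux slope more than 3 SD above or below the plate's solvent-only control mean, mostly below; inconclusive = the two repeat wells disagreed; inactive = no significant shift from solvent-only controls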;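 note: raw slope with 0.1% DMSO as baseline and bumetanide as block control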
HEK293 Tl flux – counter-screen for KCC2 modulators: effect in parental HEK293 cells. thallium flux rate (normalised fluorescence) at 10 µM. shares compounds with KCC2 mod. thallium flux FluoZin2, ouabain; baseline-ratio fluorescence slope, 10–20 s after thallium. AID 1716. 46% of 3,700 active;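 active = thallium flux rate significantly above the same plate's solvent-only control wells, beyond their mean plus 3 SD; inconclusive = the two replicate wells gave conflicting results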
KCC2 ouabain – confirmation of human KCC2 modulators with ouabain; shares compounds with KCC2 mod; HEK293-KCC2, thallium flux FluoZin2 fluorescence; bidirectional: low = inhibitor, high = activator; raw Tl+ flux slope (below DMSO = inhibition, above = activation) at 10 µM; 48% of 3,700 active;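 active = thallium flux slope beyond 3 SD from same-plate DMSO control mean in most replicates, usually higher, sometimes lower; inconclusive = repeat tests gave conflicting results; inactive = no significant difference from controls in most replicates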;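 note: slope of initial-normalized fluorescence between seconds 10 and 20 after thallium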
HEK counter2 – parental HEK flux effect, counter-screen 2 | shares compounds with KCC2 mod | HEK293 parental, thallium flux FluoZin-2 fluorescence slope | 33% of 3,700 active | AID 1718 | thallium flux slope at 10 µM;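 active = thallium flux slope above the same plate's solvent-control mean plus 3 SD in both duplicate wells; inconclusive = duplicate wells that disagreed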;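 note: run without ouabain in cells lacking the KCC2 cotransporter; slope of fluorescence scaled to its starting value between 10 and 20 s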
* marks the source's active call; other numbers are inactive results; ? = inconclusive; . = no result shown.

SMILES	MT stabilizer	WT yeast gro inh	Pf gametocyte	KCC2 mod	b-catenin transl	KCC2 secondary	KCC2 bumet counter	KCC2 sec2	HEK293 Tl flux	KCC2 ouabain	HEK counter2
N#CC1=C(N)NC(SCc2ccc(F)cc2)=C(C#N)C12CCCCC2	47*	9	-8	-3.1	.	0.0065	0.0043	0.024*	?	?	0.011
CCC/C(O)=C1\C(=O)CC(c2ccccc2)CC1=NCCc1c(C)[nH]c2ccccc12 (stereo not given)	3	32	.	-0.63	2	.	.	.	.	.	.
Cc1cc(NC(=O)CSc2nnc(-c3c[nH]c4ccccc34)n2-c2ccc(F)cc2)no1	5	1	.	-0.059	-4	.	.	.	.	.	.
CCC(=O)Nc1sc2c(c1C#N)CCCCC2	1	6	.	0.0017	2	.	.	.	.	.	.
O=C(C1CCN(S(=O)(=O)c2cccc3nsnc23)CC1)N1CCc2ccccc2C1	5	10	-21	-6*	0	0.01	0.0068	0.023*	0.008	0.015*	0.011
CC(=O)Oc1cc2c3c(c1)/C(=C1/SC(=S)NC1=O)C(=O)N3C(C)(C)C=C2C	.	.	0	12*	-5	0.011	0.062*	0.033	0.017*	0.024	0.011
C/C(=N/NC(=O)Cc1cccs1)c1ccco1	2	4	.	0.29	0	.	.	.	.	.	.
O=C(CCNS(=O)(=O)c1cccc2nonc12)NCCc1ccc(Cl)cc1	6	3	.	-3.6*	-1	?	0.0059	0.032	0.0069	0.017*	0.0095
COc1ccc(S(=O)(=O)N2CCC(C(=O)N3CCOCC3)CC2)cc1Cl	2	-8	8	1.3	-1	.	.	.	.	.	.
C=CCSc1nnc(NC(=O)c2cn(CC)c3nc(C)ccc3c2=O)s1	6	-2	-11	-0.17	3	.	.	.	.	.	.
O=P(CCN1CCCCC1)(c1ccccc1)c1ccccc1	0	0	.	-17*	.	0.0066	0.005	0.028	0.0078	0.018	0.012
O=C(O)CC/C(=C\c1ccc(Cl)c([N+](=O)[O-])c1)c1nc2ccccc2s1	1	-35	-32	-7.1*	0	0.0072	0.0072	?	0.0058*	?	0.009
O=C(Nc1nc2ccc(F)cc2s1)c1ccccn1	3	79*	-21	60*	1	0.0061	0.096*	0.061*	0.056*	0.076*	0.052*
O=C(N/N=C/c1cccnc1)c1ccccc1[N+](=O)[O-]	2	0	-1	0.43	-2	.	.	.	.	.	.
O=C(COC(=O)c1cc(S(=O)(=O)N2CCOCC2)ccc1O)NCCc1ccccc1	2	-9	.	.	-1	.	.	.	.	.	.
CN(C)c1ccc(N=C/C=C2/N(C)c3ccccc3C2(C)C)cc1	6	51	-23	0.26	-1	.	.	.	.	.	.
Cc1cc(Nc2ccccc2)nc(NCc2ccccc2)n1	11	64	14	0.18	-1	.	.	.	.	.	.
O=C(NCC1CC1)C1(C(F)(F)F)CC(CCCO)CCCO1 (stereo not given)	.	.	2	.	.	.	.	.	.	.	.
CCOc1ccc(CSCCNC(=S)Nc2ccc(OC)cc2)cc1	.	.	-24	-0.5	0	.	.	.	.	.	.
CCOC(=O)CN1C(=O)Nc2ccc(Br)cc2C1c1ccccc1 (stereo not given)	3	1	.	0.16	-2	.	.	.	.	.	.
O=C(O)c1ccc(NC(=S)NC(=O)c2ccc(-c3ccccc3)cc2)cc1	2	-3	-4	-1.9	2	.	.	.	.	.	.
